Values after ≈ are worked out from the molar mass of the structure shown. Active and inactive are the calls of the source. The rule behind the calls is not given here.
Experiments:
Type in all cases: functional
Saccharomyces cerevisiae [1] = experiment: Antifungal activity against PDR5/SNQ2/YOR1 deficient Saccharomyces cerevisiae expressing PDR1 to 3 allele after 24 to 48 hrs by microdilution assay
Method in brief: (§1)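 96-well microdilution; samples added from DMSO stocks (solvent ≤1.2%, matched in controls), serially diluted before inoculation; trifluoperazine, ketoconazole and fluconazole as positive controls. Growth read as OD550 plus visual inspection at 24 and 48 h. MIC = lowest concentration giving ≥80% growth inhibition vs drug-free control; values observed in three independent measurements.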

Saccharomyces cerevisiae [2] = experiment: Antifungal activity against PDR5/SNQ2/YOR1 deficient Saccharomyces cerevisiae after 24 to 48 hrs by microdilution assay; method in brief: as §1
Saccharomyces cerevisiae [3] = experiment: Antifungal activity against PDR1/PDR3 deficient Saccharomyces cerevisiae after 24 to 48 hrs by microdilution assay; method in brief: as §1
Saccharomyces cerevisiae [4] = experiment: Antifungal activity against wild type Saccharomyces cerevisiae after 24 to 48 hrs by microdilution assay; method in brief: as §1
Saccharomyces cerevisiae [5] = experiment: Antifungal activity against PDR5/SNQ2/YOR1 deficient Saccharomyces cerevisiae expressing PDR1 to 3 allele and heterologously overproduced Cdr1p gene after 24 to 48 hrs by microdilution; method in brief: as §1
Nakaseomyces glabratus = experiment: Antifungal activity against wild type Candida glabrata CCM 8270 after 46 to 50 hrs by broth microdilution assay
Method in brief: (§2)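 CLSI M27-A broth microdilution in MOPS-buffered (pH 7) RPMI 1640. Samples added from DMSO stocks (solvent ≤1.2%, matched in controls), serially diluted before inoculation. Growth read as OD550 plus visual inspection at 24 and 48 h. MIC = lowest concentration inhibiting growth ≥80% vs drug-free control; three independent measurements.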

Candida albicans = experiment: Antifungal activity against wild type Candida albicans CCM 8320 after 46 to 50 hrs by broth microdilution assay; method in brief: as §2

Compound	MIC (Saccharomyces cerevisiae [1])	MIC (Saccharomyces cerevisiae [2])	MIC (Saccharomyces cerevisiae [3])	MIC (Saccharomyces cerevisiae [4])	MIC (Saccharomyces cerevisiae [5])	MIC (Nakaseomyces glabratus)	MIC (Candida albicans)
COc1ccc(C[C@H]2OC(=O)C=C2c2ccc(O)cc2O)cc1	–	–	–	–	–	244 µg/mL (≈ 781 µM)	inactive
C=CC(C)(C)c1cc([C@]2(O)COc3cc(O)c(CC=C(C)C)c(O)c3C2=O)c(O)cc1O	3.8 µg/mL (≈ 8.63 µM)	3.8 µg/mL (≈ 8.63 µM)	15.2 µg/mL (≈ 34.5 µM)	61 µg/mL (≈ 138 µM)	244 µg/mL (≈ 554 µM)	122 µg/mL (≈ 277 µM)	inactive
COc1ccc([C@H]2COc3c(ccc(O)c3O)C2)c2c1C=CC(C)(C)O2	30.5 µg/mL (≈ 86.1 µM)	30.5 µg/mL (≈ 86.1 µM)	15.2 µg/mL (≈ 42.9 µM)	30.5 µg/mL (≈ 86.1 µM)	244 µg/mL (≈ 688 µM)	30.5 µg/mL (≈ 86.1 µM)	61 µg/mL (≈ 172 µM)
COc1ccc([C@H]2COc3c(ccc(O)c3O)C2)c(O)c1CC=C(C)C	3.8 µg/mL (≈ 10.7 µM)	3.8 µg/mL (≈ 10.7 µM)	3.8 µg/mL (≈ 10.7 µM)	15.2 µg/mL (≈ 42.6 µM)	30.5 µg/mL (≈ 85.6 µM)	–	–

Second part, the compound after the results:

MIC (Saccharomyces cerevisiae [1])	MIC (Saccharomyces cerevisiae [2])	MIC (Saccharomyces cerevisiae [3])	MIC (Saccharomyces cerevisiae [4])	MIC (Saccharomyces cerevisiae [5])	MIC (Nakaseomyces glabratus)	MIC (Candida albicans)	Compound
3.8 µg/mL (≈ 10.3 µM)	3.8 µg/mL (≈ 10.3 µM)	3.8 µg/mL (≈ 10.3 µM)	15.2 µg/mL (≈ 41 µM)	61 µg/mL (≈ 165 µM)	–	–	C=CC(C)(C)c1cc([C@@H]2COc3c(ccc(O)c3O)C2)c(OC)cc1OC
1.9 µg/mL (≈ 5.61 µM)	1.9 µg/mL (≈ 5.61 µM)	3.8 µg/mL (≈ 11.2 µM)	30.5 µg/mL (≈ 90.1 µM)	> 244 µg/mL	30.5 µg/mL (≈ 90.1 µM)	inactive	COc1ccc2c(c1CC=C(C)C)O[C@@H]1c3ccc(O)cc3OC[C@H]21 [ENT-SANDWICENSIN]
0.95 µg/mL (≈ 2.24 µM)	0.95 µg/mL (≈ 2.24 µM)	0.95 µg/mL (≈ 2.24 µM)	15.2 µg/mL (≈ 35.8 µM)	> 244 µg/mL	–	–	C=CC(C)(C)c1cc(C2COc3cc(O)c(CC=C(C)C)c(O)c3C2=O)c(O)cc1O (racemic)
1.9 µg/mL (≈ 5.16 µM)	1.9 µg/mL (≈ 5.16 µM)	1.9 µg/mL (≈ 5.16 µM)	7.6 µg/mL (≈ 20.6 µM)	244 µg/mL (≈ 662 µM)	7.6 µg/mL (≈ 20.6 µM)	15 µg/mL (≈ 40.7 µM)	COc1ccc(C2COc3cc(O)cc(O)c3C2=O)c2c1C=CC(C)(C)O2 (racemic)
